{"source": "ChEMBL document CHEMBL1144277", "about": "“Acyl sulfonamide anti-proliferatives. Part 2: activity of heterocyclic sulfonamide derivatives” (Bioorg Med Chem Lett, 2005)", "key": {"[1]": {"test": "Inhibitory concentration against Vascular Endothelial Growth Factor dependent Human Umbilical Vascular Endothelial Cells (VEGF-HUVEC)", "assay_type": "functional", "procedure,_shortened": "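Anti-proliferative IC50 measured in HUVEC whose growth depends on VEGF; reported values are means of at least three experiments.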"}, "HCT-116 [2]": {"tested_on": "HCT-116", "test": "Zone of inhibition by the compound against HCT116 human tumor cells at dose of 200 ug/disk", "assay_type": "functional", "procedure,_shortened": "(§1)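 HCT116 colon carcinoma cells in a soft-agar disk diffusion assay, giving a qualitative measure of cytotoxicity. The test agent is applied on a disk at the stated µg per disk. The zone of inhibition is read in zone units (200 units = 6.5 mm), and a zero zone means no inhibition.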"}, "L1210 [3]": {"tested_on": "L1210", "test": "Zone of inhibition by the compound against L1210 Cells at dose of 200 ug/disk; Range 0-250", "assay_type": "functional, Mus musculus", "procedure,_shortened": "(§2)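 Soft-agar disk diffusion assay on L1210 leukemia cells or normal fibroblasts, with the agent applied on a disk at the stated µg per disk. The zone of inhibition is recorded in zone units (200 units = 6.5 mm), and a zero zone denotes no inhibition.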"}, "[4]": {"test": "Zone of inhibition by the compound against Normal fibroblasts at dose of 200 ug/disk; Range 0-400", "assay_type": "functional", "procedure,_shortened": "as §2"}, "HCT-116 [5]": {"tested_on": "HCT-116", "test": "Zone of inhibition by the compound against HCT116 human tumor cells at dose of 210 ug/disk; Range 470-530", "assay_type": "functional", "procedure,_shortened": "as §1"}, "[6]": {"test": "Zone of inhibition by the compound against Normal fibroblasts at dose of 210 ug/disk; Range 0-270", "assay_type": "functional", "procedure,_shortened": "as §2"}, "L1210 [7]": {"tested_on": "L1210", "test": "Zone of inhibition by the compound against L1210 Cells at dose of 210 ug/disk; Range 200-270", "assay_type": "functional, Mus musculus", "procedure,_shortened": "as §2"}, "L1210 [8]": {"tested_on": "L1210", "test": "Zone of inhibition by the compound against L1210 Cells at dose of 200 ug/disk; No inhibition", "assay_type": "functional, Mus musculus", "procedure,_shortened": "as §2"}, "HCT-116 [9]": {"tested_on": "HCT-116", "test": "Zone of inhibition by the compound against HCT116 human tumor cells at dose of 115 ug/disk", "assay_type": "functional", "procedure,_shortened": "as §1"}, "L1210 [10]": {"tested_on": "L1210", "test": "Zone of inhibition by the compound against L1210 Cells at dose of 210 ug/disk;", "assay_type": "functional, Mus musculus", "procedure,_shortened": "as §2"}, "HCT-116 [11]": {"tested_on": "HCT-116", "test": "Zone of inhibition by the compound against HCT116 human tumor cells at dose of 210 ug/disk", "assay_type": "functional", "procedure,_shortened": "as §1"}, "[12]": {"test": "Zone of inhibition by the compound against Normal fibroblasts at dose of 210 ug/disk; Range 0-370", "assay_type": "functional", "procedure,_shortened": "as §2"}, "L1210 [13]": {"tested_on": "L1210", "test": "Zone of inhibition by the compound against L1210 Cells at dose of 210 ug/disk; No inhibition", "assay_type": "functional, Mus musculus", "procedure,_shortened": "as §2"}, "[14]": {"test": "Zone of inhibition by the compound against Normal fibroblasts at dose of 210 ug/disk; Range 0-400", "assay_type": "functional", "procedure,_shortened": "as §2"}, "L1210 [15]": {"tested_on": "L1210", "test": "Zone of inhibition by the compound against L1210 Cells at dose of 190 ug/disk; No inhibition", "assay_type": "functional, Mus musculus", "procedure,_shortened": "as §2"}, "[16]": {"test": "Zone of inhibition by the compound against Normal fibroblasts at dose of 190 ug/disk; Range 0-350", "assay_type": "functional", "procedure,_shortened": "as §2"}, "HCT-116 [17]": {"tested_on": "HCT-116", "test": "Zone of inhibition by the compound against HCT116 human tumor cells at dose of 190 ug/disk", "assay_type": "functional", "procedure,_shortened": "as §1"}, "[18]": {"test": "Zone of inhibition by the compound against Normal fibroblasts at dose of 210 ug/disk; Range 0-330", "assay_type": "functional", "procedure,_shortened": "as §2"}, "L1210 [19]": {"tested_on": "L1210", "test": "Zone of inhibition by the compound against L1210 Cells at dose of 210 ug/disk; Range 0-60", "assay_type": "functional, Mus musculus", "procedure,_shortened": "as §2"}}, "note": "pIC50: −log10 of the molar value.", "data": [{"compound": "O=C(NS(=O)(=O)c1cccc2sccc12)c1ccc(Cl)cc1Cl", "values": [{"measurement": "pIC50", "setting": "[1]", "result": 5.48}]}, {"compound": "COC(=O)c1ccc(S(=O)(=O)NC(=O)c2ccc(Cl)cc2Cl)s1", "values": [{"measurement": "pIC50", "setting": "[1]", "result": 5.86}]}, {"compound": "O=C(NS(=O)(=O)c1cnc(Cl)s1)c1ccc(Cl)cc1Cl", "values": [{"measurement": "pIC50", "setting": "[1]", "result": 5.96}]}, {"compound": "CCc1ccc(S(=O)(=O)NC(=O)c2ccc(Cl)cc2Cl)s1", "values": [{"measurement": "pIC50", "setting": "[1]", "result": 6.51}]}, {"compound": "O=C(NS(=O)(=O)c1cccc2ccsc12)c1ccc(Cl)cc1Cl", "values": [{"measurement": "pIC50", "setting": "[1]", "result": 5.38}]}, {"compound": "O=C(NS(=O)(=O)c1cc(Br)cs1)c1ccc(Cl)cc1Cl", "values": [{"measurement": "pIC50", "setting": "[1]", "result": 6.22}]}, {"compound": "O=C(NS(=O)(=O)c1ccc2c(c1)OCCO2)c1ccc(Cl)cc1Cl", "values": [{"measurement": "Zone of inhibition", "setting": "HCT-116 [2]", "result": "580 zone of inhibition units"}, {"measurement": "pIC50", "setting": "[1]", "result": 6.40}, {"measurement": "Zone of inhibition", "setting": "L1210 [3]", "result": "250 zone of inhibition units"}, {"measurement": "Zone of inhibition", "setting": "[4]", "result": "400 zone of inhibition units"}]}, {"compound": "O=C(NS(=O)(=O)c1ccc2ccccc2c1)c1ccc(Cl)cc1Cl", "values": [{"measurement": "Zone of inhibition", "setting": "HCT-116 [5]", "result": "530 zone of inhibition units"}, {"measurement": "pIC50", "setting": "[1]", "result": 6.10}, {"measurement": "Zone of inhibition", "setting": "[6]", "result": "270 zone of inhibition units"}, {"measurement": "Zone of inhibition", "setting": "L1210 [7]", "result": "270 zone of inhibition units"}]}, {"compound": "O=C(NS(=O)(=O)c1ccc2sccc2c1)c1ccc(Cl)cc1Cl", "values": [{"measurement": "pIC50", "setting": "[1]", "result": 6.21}]}, {"compound": "O=C(NS(=O)(=O)c1cc(Cl)c(Br)s1)c1ccc(Cl)cc1Cl", "values": [{"measurement": "pIC50", "setting": "[1]", "result": 6.12}]}, {"compound": "O=C(NS(=O)(=O)c1cccc2cc[nH]c12)c1ccc(Cl)cc1Cl", "values": [{"measurement": "pIC50", "setting": "[1]", "result": 5.52}]}, {"compound": "Cc1csc(S(=O)(=O)NC(=O)c2ccc(Cl)cc2Cl)c1", "values": [{"measurement": "pIC50", "setting": "[1]", "result": 6.15}]}, {"compound": "O=C(NS(=O)(=O)c1ccsc1)c1ccc(Cl)cc1Cl", "values": [{"measurement": "pIC50", "setting": "[1]", "result": 5.90}]}, {"compound": "O=C(NS(=O)(=O)c1ccc(Cl)c(Cl)c1)c1ccc(Cl)cc1Cl", "values": [{"measurement": "Zone of inhibition", "setting": "HCT-116 [2]", "result": "560 zone of inhibition units"}]}, {"compound": "O=C(NS(=O)(=O)c1cccc2ccoc12)c1ccc(Cl)cc1Cl", "values": [{"measurement": "pIC50", "setting": "[1]", "result": 5.28}]}, {"compound": "Cc1ccc(S(=O)(=O)NC(=O)c2ccc(Cl)cc2Cl)s1", "values": [{"measurement": "pIC50", "setting": "[1]", "result": 6.22}]}, {"compound": "CCc1ncc(S(=O)(=O)NC(=O)c2ccc(Cl)cc2Cl)s1", "values": [{"measurement": "pIC50", "setting": "[1]", "result": 6.22}]}, {"compound": "Cc1ncc(S(=O)(=O)NC(=O)c2ccc(Cl)cc2Cl)s1", "values": [{"measurement": "pIC50", "setting": "[1]", "result": 5.93}]}, {"compound": "O=C(NS(=O)(=O)c1ccc2c(c1)OCO2)c1ccc(Cl)cc1Cl", "values": [{"measurement": "Zone of inhibition", "setting": "HCT-116 [2]", "result": "610 zone of inhibition units"}, {"measurement": "pIC50", "setting": "[1]", "result": 6.32}, {"measurement": "Zone of inhibition", "setting": "[4]", "result": "400 zone of inhibition units"}, {"measurement": "Zone of inhibition", "setting": "L1210 [8]", "result": "0 zone of inhibition units"}]}, {"compound": "O=C(NS(=O)(=O)c1ccccc1)c1ccc(Cl)cc1Cl", "values": [{"measurement": "Zone of inhibition", "setting": "HCT-116 [9]", "result": "700 zone of inhibition units"}]}, {"compound": "O=C(NS(=O)(=O)c1cc2ccccc2s1)c1ccc(Cl)cc1Cl", "values": [{"measurement": "Zone of inhibition", "setting": "L1210 [10]", "result": "100 zone of inhibition units"}, {"measurement": "Zone of inhibition", "setting": "HCT-116 [11]", "result": "500 zone of inhibition units"}, {"measurement": "pIC50", "setting": "[1]", "result": 6.02}, {"measurement": "Zone of inhibition", "setting": "[12]", "result": "370 zone of inhibition units"}]}, {"compound": "O=C(NS(=O)(=O)c1ccc2c(c1)CCO2)c1ccc(Cl)cc1Cl", "values": [{"measurement": "Zone of inhibition", "setting": "L1210 [13]", "result": "0 zone of inhibition units"}, {"measurement": "Zone of inhibition", "setting": "[14]", "result": "400 zone of inhibition units"}, {"measurement": "Zone of inhibition", "setting": "HCT-116 [11]", "result": "680 zone of inhibition units"}, {"measurement": "pIC50", "setting": "[1]", "result": 6.37}]}, {"compound": "COc1ccc(S(=O)(=O)NC(=O)c2ccc(Cl)cc2Cl)s1", "values": [{"measurement": "pIC50", "setting": "[1]", "result": 6.17}]}, {"compound": "O=C(NS(=O)(=O)c1ccc(Cl)s1)c1ccc(Cl)cc1Cl", "values": [{"measurement": "pIC50", "setting": "[1]", "result": 6.44}]}, {"compound": "O=C(NS(=O)(=O)c1cccs1)c1ccc(Cl)cc1Cl", "values": [{"measurement": "Zone of inhibition", "setting": "L1210 [15]", "result": "0 zone of inhibition units"}, {"measurement": "Zone of inhibition", "setting": "[16]", "result": "350 zone of inhibition units"}, {"measurement": "Zone of inhibition", "setting": "HCT-116 [17]", "result": "490 zone of inhibition units"}, {"measurement": "pIC50", "setting": "[1]", "result": 6.27}]}, {"compound": "O=C(NS(=O)(=O)c1ccc2ccsc2c1)c1ccc(Cl)cc1Cl", "values": [{"measurement": "pIC50", "setting": "[1]", "result": 6.19}]}, {"compound": "O=C(NS(=O)(=O)c1ccc(Cl)cc1)c1ccc(Cl)cc1Cl", "values": [{"measurement": "Zone of inhibition", "setting": "HCT-116 [2]", "result": "660 zone of inhibition units"}]}, {"compound": "O=C(NS(=O)(=O)c1cc2ccccc2o1)c1ccc(Cl)cc1Cl", "values": [{"measurement": "pIC50", "setting": "[1]", "result": 6.01}]}, {"compound": "CCc1nc(S(=O)(=O)NC(=O)c2ccc(Cl)cc2Cl)c[nH]1", "values": [{"measurement": "pIC50", "setting": "[1]", "result": "< 4.70"}]}, {"compound": "CN1CCc2ccc(S(=O)(=O)NC(=O)c3ccc(Cl)cc3Cl)cc21", "values": [{"measurement": "Zone of inhibition", "setting": "HCT-116 [11]", "result": "630 zone of inhibition units"}, {"measurement": "Zone of inhibition", "setting": "[18]", "result": "330 zone of inhibition units"}, {"measurement": "pIC50", "setting": "[1]", "result": 5.81}, {"measurement": "Zone of inhibition", "setting": "L1210 [19]", "result": "60 zone of inhibition units"}]}, {"compound": "COc1ncc(S(=O)(=O)NC(=O)c2ccc(Cl)cc2Cl)s1", "values": [{"measurement": "pIC50", "setting": "[1]", "result": 6.27}]}, {"compound": "O=C(NS(=O)(=O)c1ccc2ccoc2c1)c1ccc(Cl)cc1Cl", "values": [{"measurement": "pIC50", "setting": "[1]", "result": 6.23}]}, {"compound": "O=C(NS(=O)(=O)c1ccc2cc[nH]c2c1)c1ccc(Cl)cc1Cl", "values": [{"measurement": "pIC50", "setting": "[1]", "result": 5.73}]}, {"compound": "N#Cc1ccc(S(=O)(=O)NC(=O)c2ccc(Cl)cc2Cl)s1", "values": [{"measurement": "pIC50", "setting": "[1]", "result": 5.50}]}, {"compound": "O=C(NS(=O)(=O)c1cc(Br)c(Br)s1)c1ccc(Cl)cc1Cl", "values": [{"measurement": "pIC50", "setting": "[1]", "result": 6.66}]}, {"compound": "O=C(NS(=O)(=O)c1cc(Cl)cs1)c1ccc(Cl)cc1Cl", "values": [{"measurement": "pIC50", "setting": "[1]", "result": 6.41}]}]}
